The target of experiment [1] is T1, Neuropeptide Y receptor type 1 (Homo sapiens) (UniProt P25929).
T1 sequence (whole entry): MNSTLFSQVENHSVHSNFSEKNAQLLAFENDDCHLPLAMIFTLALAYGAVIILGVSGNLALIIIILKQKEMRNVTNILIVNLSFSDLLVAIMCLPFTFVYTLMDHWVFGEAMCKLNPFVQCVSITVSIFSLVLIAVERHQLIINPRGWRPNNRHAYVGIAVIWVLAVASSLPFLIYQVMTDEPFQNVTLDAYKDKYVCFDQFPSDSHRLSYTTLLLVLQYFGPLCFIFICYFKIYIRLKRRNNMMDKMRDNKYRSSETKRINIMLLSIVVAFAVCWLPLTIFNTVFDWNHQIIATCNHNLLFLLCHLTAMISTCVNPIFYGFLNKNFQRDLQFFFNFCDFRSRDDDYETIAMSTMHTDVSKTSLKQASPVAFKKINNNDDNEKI
Nature of the experiment: Displacement of [3H]NPY from neuropeptide Y1 receptor in human SK-N-MC cells at 100 ug/ml after 60 mins by scintillation counting. Format: cell-based. The essentials: (§1)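 SK-N-MC neuroblastoma cells, which natively express Y1, were grown to confluence, PBS-washed and equilibrated 15 min at room temperature in DMEM with 0.5% BSA. […] Steps were 30 min each at 37 °C, followed by ice, PBS wash, 1 M NaOH lysis for 30 min and scintillation counting. Results are % specific binding.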
On the technique in general: Loss of bound radioactivity is the signal in a displacement assay; it reports binding, not function.

Experiment [2] addresses T2, Endothelin-1 receptor (Homo sapiens) (UniProt P25101).
T2 sequence (whole entry): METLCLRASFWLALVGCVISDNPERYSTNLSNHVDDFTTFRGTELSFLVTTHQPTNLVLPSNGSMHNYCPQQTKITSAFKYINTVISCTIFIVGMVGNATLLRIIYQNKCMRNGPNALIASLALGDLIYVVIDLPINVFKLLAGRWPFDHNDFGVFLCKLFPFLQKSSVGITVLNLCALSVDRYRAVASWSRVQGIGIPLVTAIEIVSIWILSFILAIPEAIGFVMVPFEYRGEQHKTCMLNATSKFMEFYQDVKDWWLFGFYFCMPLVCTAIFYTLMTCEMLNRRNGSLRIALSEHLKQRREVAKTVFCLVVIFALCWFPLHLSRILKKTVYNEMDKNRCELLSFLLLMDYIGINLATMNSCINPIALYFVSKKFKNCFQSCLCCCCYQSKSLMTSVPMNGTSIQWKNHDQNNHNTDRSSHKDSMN
As to the kind of experiment: Displacement of [3H]BQ-123 from human ETA receptor in human SK-N-MC cells at 100 ug/ml after 60 mins by scintillation counting. The experiment is classed as cell-based. An outline of the steps:
(§2)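 Confluent human neuroblastoma SK-N-MC cells, which naturally express ETA, were PBS-washed and held 15 min at room temperature in DMEM with 0.1% BSA. […] Preincubation and incubation were 30 min each at 37 °C. Cells were then put on ice, washed, lysed in 1 M NaOH for 30 min and counted by scintillation. Results are % of specific binding.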

Experiment [3] concerns the target T2, Endothelin-1 receptor (Homo sapiens). Nature of the experiment: Displacement of [3H]BQ-123 from human ETA receptor in human SK-N-MC cells at 10 ug/ml after 60 mins by scintillation counting. Format: cell-based. An outline of the steps:
as §2

The target in experiment [4] is T1, Neuropeptide Y receptor type 1 (Homo sapiens). Nature of the experiment: Displacement of [3H]NPY from neuropeptide Y1 receptor in human SK-N-MC cells at 10 ug/ml after 60 mins by scintillation counting. The experiment is classed as cell-based. An outline of the steps: as §1
For experiment [5], the system named is Plasmodium falciparum. Nature of the experiment: Antimalarial activity against Plasmodium falciparum D6 after 24 hrs by microtiter plate assay. The following applies: D6, 24 h. The experiment is classed as functional, organism-based.
Experiment [6] relates to Plasmodium falciparum. As to the kind of experiment: Antimalarial activity against Plasmodium falciparum W2 after 24 hrs by microtiter plate assay. The experiment is classed as functional, organism-based. The following applies: W2, 24 h.

SMILES strings stand for the structures. Values after ≈ are worked out from the molar mass of the structure shown.

In general, IC50 refers to the concentration needed to halve the response being measured. Higher therefore signals a need for much substance.

For the molecule `CN(C)CCc1c[nH]c2cc(Br)c(Br)cc12`, the Activity in experiment [1] was 17%; in experiment [2] it was 62%; in experiment [3], 100%; in experiment [4], 100%.

For the molecule `CC/C=C/C(CC)CCC[C@@]1(CC)C[C@H](CC)[C@H](CC(=O)OC)OO1` (stereo partly specified), the Activity came to 100% in experiment [1], 88% in experiment [2], 100% in experiment [3] and 100% in experiment [4].

Turning to `Nc1nc([C@H]2[C@H](CNC(=O)c3cc(Br)c[nH]3)[C@@H](CNC(=O)c3cc(Br)c[nH]3)[C@@H]2c2c[nH]c(N)n2)c[nH]1`, the Activity was found to be 12% in experiment [1], 80% in experiment [2], 100% in experiment [3] and 95% in experiment [4].

Consider `Nc1ncc(C2=CCNC(=O)c3[nH]c(Br)c(Br)c32)[nH]1`, for which the Activity in experiment [1] turned out to be 81%; in experiment [2], 68%; in experiment [3] it was 78%; in experiment [4], 100%.

Regarding `C/C=C1\NC(=O)[C@H](Cc2ccccc2)NC(=O)[C@@H](C(C)C)NC(=O)[C@@H]([C@@H](C)CC)NC(=O)[C@H](NC(=O)[C@H](NC(=O)[C@H](CCCN)NC(=O)[C@H]2CCCN2C(=O)[C@H](NC(=O)[C@@H](NC(=O)[C@@H](NC(=O)[C@H](NC(=O)CCCC(C)(C)O)C(C)C)[C@@H](C)O)C(C)C)C(C)C)[C@@H](C)CC)[C@H](C)OC(=O)[C@H](C(C)C)NC1=O`, the IC50 in the experiment with Plasmodium falciparum [5] came to 1.5 µg/mL (≈ 1 µM); in the experiment with Plasmodium falciparum [6] it was 1.2 µg/mL (≈ 0.803 µM).

In the case of `CC(C)C[C@H]1NC(=O)[C@@H](Cc2ccccc2)NC(=O)[C@@H](CC(C)C)NC(=O)[C@H](NC(=O)[C@@H](Cc2ccccc2)NC(=O)C(C)C)[C@H](C)OC(=O)[C@H](CO)NC(=O)[C@@H]([C@H](C)O)NC1=O`, the Activity in experiment [1] amounted to 18%; in experiment [2], 96%; in experiment [3], 99%; in experiment [4], 100%.

As for `CC(=O)OC(C)C(OC(C)=O)C(CCCCCCCCCCCCC1=CC(C)OC1=O)C(=O)O` (stereo unspecified), the Activity came out at 86% in experiment [1], 79% in experiment [2], 98% in experiment [3] and 100% in experiment [4].

`O=C1C2=C(C3=NCCc4c[nH]c1c43)C1(C=C(Br)C(O)C(Br)=C1)CCN2` (stereo unspecified): the Activity in experiment [1] came out at 29%; in experiment [2] it was 100%; in experiment [3] it was 100%; in experiment [4] it was 82%.

Turning to `CN(C)CCc1c[nH]c2ccc(Br)cc12`, the Activity in experiment [1] was 76%; in experiment [2] it was 89%; in experiment [3], 97%; in experiment [4], 100%.

As for `O=C1C[C@H]2S[C@H]3C[C@]2(C=C1Br)C1=C(N3)C(=O)c2[nH]cc3c2C1=NCC3`, the Activity in experiment [1] stood at 40%; in experiment [2], 79%; in experiment [3] it was 100%; in experiment [4], 90%.

For `N=C(NCCCCCCNC(=N)NC(=N)Nc1ccc(Cl)cc1)NC(=N)Nc1ccc(Cl)cc1`, the Activity in experiment [1] is 81%; in experiment [2], 79%; in experiment [3] it was 100%; in experiment [4] it was 100%.

For the molecule `CC/C=C/C(CC)CCC[C@@]1(CC)C[C@H](CC)[C@H](CC(=O)O)OO1` (stereo partly specified), the Activity is 56% in experiment [1], 68% in experiment [2], 100% in experiment [3] and 100% in experiment [4].

Values taken from ChEMBL document CHEMBL1153738 (J Nat Prod, 2009).
